Data: ChEMBL document CHEMBL5715938, “The protein kinase Cbeta-selective inhibitor, Enzastaurin (LY317615.HCl), suppresses signaling through the AKT pathway, induces apoptosis, and suppresses growth of human colon cancer and glioblastoma xenografts” (Cancer Res, 2005)
The source made the active and inactive calls. The calls are words filed in the database; no cut-off is given here.

Target: Glycogen synthase kinase-3 beta (Homo sapiens) (UniProt P49841)
Assay: Inhibition of GSK3beta phosphorylation at serine 9 residue in human HCT-116 cells at 1 micromol/L by Western blotting analysis
Assay type: cell-based
Conditions: dose 1.0 µmol/L, time <= 4.0 hrs
Procedure, shortened: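 Cultured tumor cells treated with 1 μmol/L drug; lysates in cell extraction buffer with protease inhibitors, western blotted with phospho-specific antibodies (pGSK3β Ser9, pAKT Thr308, phospho-ERK) alongside total GSK3β/AKT.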

Glycogen synthase kinase-3 beta (Homo sapiens), sequence (P49841 whole entry, looked up): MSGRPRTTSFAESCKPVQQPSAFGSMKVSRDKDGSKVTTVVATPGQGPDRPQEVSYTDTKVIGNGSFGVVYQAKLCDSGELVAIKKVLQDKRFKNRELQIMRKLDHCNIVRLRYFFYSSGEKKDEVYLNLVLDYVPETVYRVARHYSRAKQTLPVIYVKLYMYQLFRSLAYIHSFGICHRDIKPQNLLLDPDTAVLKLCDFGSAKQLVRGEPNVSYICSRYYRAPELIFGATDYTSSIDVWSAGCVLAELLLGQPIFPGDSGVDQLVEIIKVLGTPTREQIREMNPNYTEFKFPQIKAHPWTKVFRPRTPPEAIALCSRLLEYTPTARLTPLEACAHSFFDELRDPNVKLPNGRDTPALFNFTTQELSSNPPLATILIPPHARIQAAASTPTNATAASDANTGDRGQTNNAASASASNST

inhibition: Active
SMILES: CO[C@@H]1[C@H](N(C)C(=O)c2ccccc2)C[C@H]2O[C@]1(C)n1c3ccccc3c3c4c(c5c6ccccc6n2c5c31)C(=O)NC4
